Reference: ChEMBL document CHEMBL1136968, “Structurally simple inhibitors of lanosterol 14alpha-demethylase are efficacious in a rodent model of acute Chagas disease” (J Med Chem, 2009)

Legend:
Trypanosoma cruzi = assay: Antitrypanosomal activity against Trypanosoma cruzi Tulahuen amastigotes in mouse 3T3 cells by beta-galactosidase reporter gene assay; assay type: functional, organism-based; settings: NIH3T3
Procedure, shortened: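 Tulahuen strain (TCII lineage) grown as intracellular amastigotes in murine 3T3 fibroblasts in 96-well plates. EC50 determined from triplicate screens. Standard errors within assays stayed below 15%.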

[1] = Toxicity against mouse 3T3 cells by resazurin assay; assay type: cell-based; settings: NIH3T3 cells
Procedure, shortened: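 Murine 3T3 fibroblasts screened separately from the parasites. Host-cell growth was quantified by resazurin read-out and EC50 determined.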

EC50 (Trypanosoma cruzi) [nM]	SMILES	EC50 [1] [nM]
1.3	N#Cc1ccc(NCc2cncn2Cc2ccc(-c3ccccc3)cc2)cc1-c1ccccc1	> 1000
30	COC(=O)c1ccc(NCc2cncn2Cc2cccc([N+](=O)[O-])c2)cc1-c1ccccc1	> 10000
31	Cc1ccccc1-c1cc(NCc2cncn2Cc2ccc(-c3ccccc3)cc2)ccc1-c1nc2ccccc2s1	> 1000
12	CNC(=O)c1ccc(NCc2cncn2Cc2ccc(-c3ccccc3)cc2N)cc1-c1ccccc1	> 1000
24	O=C(c1ccc(NCc2cncn2Cc2ccc(-c3ccccc3)cc2)cc1-c1ccccc1)N1CCCCC1	> 1000
1000	COC(=O)c1ccc(NCc2cncn2Cc2ccccc2C)cc1-c1ccccc1	10000
360	c1ccc(Cn2cncc2CNc2cccc(-c3ccccc3)c2)cc1	> 750
> 1000	CC(C)c1cccc(NCc2cncn2Cc2ccccc2)c1	> 1000
80	COC(=O)c1ccc(NCc2cncn2Cc2ccccc2)cc1-c1ccccc1	> 1000
100	COC(=O)c1ccc(NCc2cncn2Cc2ccccc2Cl)cc1-c1ccccc1	10000
7	COc1ccc(NCc2cncn2Cc2ccc(-c3ccccc3)cc2)cc1-c1ccccc1	> 1000
0.8	COc1ccc(NCc2cncn2Cc2ccc(-c3ccccc3)cc2N)cc1-c1ccccc1	> 1000
21	COC(=O)c1ccc(NCc2cncn2Cc2ccc(F)cc2F)cc1-c1ccccc1	> 1000
100	COC(=O)c1ccc(NCc2cncn2Cc2ccc([N+](=O)[O-])cc2)cc1-c1ccccc1	> 10000
20	COC(=O)c1ccc(NCc2cncn2Cc2ccc(Br)cc2)cc1-c1ccccc1	> 10000
0.5	COC(=O)c1ccc(NCc2cncn2Cc2ccc(-c3ccccc3)cc2)cc1-c1ccccc1	> 1000
50	CC(C)OC(=O)c1ccc(NCc2cncn2Cc2ccc(-c3ccccc3)cc2)cc1-c1ccccc1	> 10000
23	c1ccc(-c2ccc(Cn3cncc3CNc3ccc(N4CCCCC4)c(-c4ccccc4)c3)cc2)cc1	> 1000
40	CCC(=O)c1ccc(NCc2cncn2Cc2ccc(-c3ccccc3)cc2)cc1-c1ccccc1	> 10000
10	CCOC(=O)c1ccc(NCc2cncn2Cc2ccc(-c3ccccc3)cc2)cc1-c1ccccc1	> 10000
20	CN(C)c1ccc(NCc2cncn2Cc2ccc(-c3ccccc3)cc2)cc1-c1ccccc1	> 1000
50	c1ccc(-c2ccc(Cn3cncc3CNc3ccc(-c4onc5ccccc45)c(-c4ccccc4)c3)cc2)cc1	> 10000
475	COC(=O)c1ccc(NCc2cncn2Cc2cccc(C(C)(C)C)c2)cc1-c1ccccc1	> 1000
260	Cc1cccc(-c2cccc(NCc3cncn3Cc3ccccc3)c2)c1C	> 1000

EC50 (Trypanosoma cruzi) [nM]	SMILES	EC50 [1] [nM]
20	COC(=O)c1ccc(NCc2cncn2Cc2cccc(Br)c2)cc1-c1ccccc1	> 10000
64	Cc1cccc(-c2cc(NCc3cncn3Cc3ccc(-c4ccccc4)cc3)ccc2-c2nc3ccccc3s2)c1C	> 1000
80	Clc1ccc(Cn2cncc2CNc2cccc(-c3ccccc3)c2)cc1	10000
5	COC(=O)c1ccc(NCc2cncn2Cc2ccccc2N)cc1-c1ccccc1	25000
130	COC(=O)c1ccc(NCc2cncn2Cc2cccc(N)c2)cc1-c1ccccc1	> 10000
6	Clc1ccc(NCc2cncn2Cc2ccc(-c3ccccc3)cc2)cc1-c1ccccc1	> 1000
200	c1ccc(-c2ccc(Cn3cncc3CNc3ccc(-c4ccccc4)cc3)cc2)cc1	> 10000
10	O=C(OC1CCCCC1)c1ccc(NCc2cncn2Cc2ccc(-c3ccccc3)cc2)cc1-c1ccccc1	> 10000
100	O=[N+]([O-])c1ccc(Cn2cncc2CNc2cccc(-c3ccccc3)c2)cc1	10000
230	Cc1ccccc1-c1cccc(NCc2cncn2Cc2ccccc2)c1	> 1000
5	COC(=O)c1ccc(NCc2cncn2Cc2ccc(C)cc2)cc1-c1ccccc1	50000
20	COC(=O)c1ccc(NCc2cncn2Cc2cccc(C)c2)cc1-c1ccccc1	> 10000
2.4	CNC(=O)c1ccc(NCc2cncn2Cc2ccc(-c3ccccc3)cc2)cc1-c1ccccc1	> 1000
80	c1ccc(-c2ccc(Cn3cncc3CNc3ccccc3-c3ccccc3)cc2)cc1	> 10000
22	c1ccc(-c2ccc(Cn3cncc3CNc3ccc(N4CCCC4)c(-c4ccccc4)c3)cc2)cc1	> 1000
100	COC(=O)c1ccc(NCc2cncn2Cc2ccccc2[N+](=O)[O-])cc1-c1ccccc1	10000
100	Cc1ccc(Cn2cncc2CNc2cccc(-c3ccccc3)c2)cc1	10000
110	CCc1ccc(Cn2cncc2CNc2ccc(-c3nc4ccccc4s3)c(-c3ccccc3)c2)cc1	> 1000
550	Cc1cccc(-c2cccc(NCc3cncn3Cc3ccccc3)c2)c1	> 1000
100	COC(=O)c1ccc(NCc2cncn2Cc2ccccc2Br)cc1-c1ccccc1	10000
> 1000	CS(=O)(=O)c1ccc(Cn2cncc2CNc2ccc(-c3nc4ccccc4s3)c(-c3ccccc3)c2)cc1	> 1000
9.3	CN(C)C(=O)c1ccc(NCc2cncn2Cc2ccc(-c3ccccc3)cc2)cc1-c1ccccc1	> 1000
40	c1ccc(-c2ccc(Cn3cncc3CNc3ccc(-c4cc5ccccc5o4)c(-c4ccccc4)c3)cc2)cc1	> 10000
40	CCCC(=O)c1ccc(NCc2cncn2Cc2ccc(-c3ccccc3)cc2)cc1-c1ccccc1	> 10000

EC50 (Trypanosoma cruzi) [nM]	SMILES	EC50 [1] [nM]
250	Clc1ccc(Cn2cncc2CNc2ccc(-c3nc4ccccc4s3)c(-c3ccccc3)c2)cc1	> 1000
120	Cc1ccccc1-c1ccc(Cn2cncc2CNc2ccc(-c3nc4ccccc4s3)c(-c3ccccc3)c2)cc1	> 1000
10	Nc1cc(-c2ccccc2)ccc1Cn1cncc1CNc1ccc(-c2cncs2)c(-c2ccccc2)c1	> 1000
540	CC(C)c1ccc(Cn2cncc2CNc2ccc(-c3nc4ccccc4s3)c(-c3ccccc3)c2)cc1	> 1000
510	c1ccc(Cn2cncc2CNc2cccc(-c3ccncc3)c2)cc1	> 1000
100	c1ccc(-c2ccc(Cn3cncc3CNc3ccc(-c4nc5ccccc5o4)c(-c4ccccc4)c3)cc2)cc1	> 10000
250	COC(=O)c1ccc(NCc2cncn2Cc2ccc(N)cc2)cc1-c1ccccc1	> 10000
10	c1ccc(-c2ccc(Cn3cncc3CNc3ccc(-c4noc5ccccc45)c(-c4ccccc4)c3)cc2)cc1	> 10000
10	c1ccc(-c2ccc(Cn3cncc3CNc3cccc(-c4ccccc4)c3)cc2)cc1	10000
100	COC(=O)c1ccc(NCc2cncn2Cc2cccc(C#N)c2)cc1-c1ccccc1	> 10000
150	COC(=O)c1ccc(NCc2cncn2Cc2cccc(F)c2)cc1-c1ccccc1	> 1000
40	CC(=O)c1ccc(NCc2cncn2Cc2ccc(-c3ccccc3)cc2)cc1-c1ccccc1	> 10000
100	c1ccc(-c2ccc(Cn3cncc3CNc3ccc(-c4ccc[nH]4)c(-c4ccccc4)c3)cc2)cc1	> 10000
20	COC(=O)c1ccc(NCc2cncn2Cc2cccc(Cl)c2)cc1-c1ccccc1	> 10000
5	COC(=O)c1ccc(NCc2cncn2Cc2ccc(Cl)cc2)cc1-c1ccccc1	25000
1.5	N#Cc1ccc(NCc2cncn2Cc2ccc(-c3ccccc3)cc2N)cc1-c1ccccc1	> 1000
9	c1ccc(-c2ccc(Cn3cncc3CNc3ccc(-c4cncs4)c(-c4ccccc4)c3)cc2)cc1	> 1000
600	c1ccc(Cn2cncc2CNc2cccc(-c3cccnc3)c2)cc1	> 1000
420	Fc1ccc(Cn2cncc2CNc2ccc(-c3nc4ccccc4s3)c(-c3ccccc3)c2)c(F)c1	> 1000
200	COC(=O)c1ccc(NCc2cncn2Cc2ccccc2C#N)cc1-c1ccccc1	25000
25	COC(=O)c1ccc(NCc2cncn2Cc2ccc(OC)cc2)cc1-c1ccccc1	
80	c1ccc(-c2ccc(Cn3cncc3CNc3ccc(-c4ccccc4)c(-c4ccccc4)c3)cc2)cc1	> 10000
25	COC(=O)c1ccc(NCc2cncn2Cc2ccc(C#N)cc2)cc1-c1ccccc1	> 10000
80	COC(=O)c1ccc(NCc2cncn2Cc2ccc(-c3ccccc3)cc2)cc1	> 10000
